{
  "source": "ChEMBL document CHEMBL4152363",
  "about": "“Andrographolide derivative as STAT3 inhibitor that protects acute liver damage in mice” (Bioorg Med Chem, 2018)",
  "key": {"[1]": {"target": "T1, Signal transducer and activator of transcription 3 (Homo sapiens, UniProt P40763)", "T1 sequence (P40763 whole entry)": "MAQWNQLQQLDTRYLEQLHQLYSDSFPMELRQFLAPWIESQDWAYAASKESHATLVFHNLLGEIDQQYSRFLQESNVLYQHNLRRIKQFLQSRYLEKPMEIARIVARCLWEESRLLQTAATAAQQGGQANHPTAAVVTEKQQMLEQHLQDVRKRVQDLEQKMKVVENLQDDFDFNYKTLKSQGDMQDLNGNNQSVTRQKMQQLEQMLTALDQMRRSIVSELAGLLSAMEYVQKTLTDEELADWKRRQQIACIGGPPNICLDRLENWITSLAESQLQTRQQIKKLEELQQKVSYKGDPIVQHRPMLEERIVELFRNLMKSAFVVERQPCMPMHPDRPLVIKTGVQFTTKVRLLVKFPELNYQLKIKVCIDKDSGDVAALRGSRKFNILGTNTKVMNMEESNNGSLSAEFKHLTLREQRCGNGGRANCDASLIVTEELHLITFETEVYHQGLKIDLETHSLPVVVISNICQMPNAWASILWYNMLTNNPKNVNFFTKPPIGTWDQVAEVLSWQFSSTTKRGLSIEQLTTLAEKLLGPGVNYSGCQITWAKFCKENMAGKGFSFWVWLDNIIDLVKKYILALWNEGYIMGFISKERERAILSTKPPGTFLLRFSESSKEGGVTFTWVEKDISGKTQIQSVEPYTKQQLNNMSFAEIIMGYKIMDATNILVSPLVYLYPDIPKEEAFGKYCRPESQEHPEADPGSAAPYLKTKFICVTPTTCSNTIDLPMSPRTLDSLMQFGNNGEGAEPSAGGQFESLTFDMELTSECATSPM", "experiment": "Inhibition of IL-6 stimulated STAT3 activation in human AD293 cells incubated with IL-6 for 16 hrs followed by compound addition measured after 6 hrs by luciferase reporter gene assay", "format": "cell-based", "procedure,_shortened": "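AD-293 cells stimulated with 2.5 μg/mL IL-6; compound treatment 6 h; luciferase activity read from cell extracts; EC50 derived.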"}, "[2]": {"target": "T1, Signal transducer and activator of transcription 3", "experiment": "Inhibition of IFNgamma-stimulated GFP/FLAG-tagged STAT3 dimerization in human AD293 cells at 10 uM incubated for 6 hrs by Western blot analysis", "format": "cell-based", "procedure,_shortened": "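AD-293 cells co-transfected 48 h with GFP- and FLAG-tagged STAT3 plasmids, then IFN-γ with or without compound for 6 h; 100 μg lysate (RIPA) immunoprecipitated with anti-FLAG and protein G beads; blots probed for GFP and FLAG, chemiluminescent detection.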"}, "Mus musculus [3]": {"system": "Mus musculus", "experiment": "Reduction in MMP13 mRNA expression level in CCL4-induced acute liver damage in Balb/c mouse at 30 mg/kg, po qd for 7 days measured after 16 hrs post CCL4 challenge by qRT-PCR method", "format": "functional, organism-based", "procedure,_shortened": "(§1)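 Mice given 30 mg/kg orally once daily 7 days before sc CCl4 (40% in olive oil, 10 ml/kg); livers harvested 16 h later, PBS-washed, stored at −70 °C for RNA extraction and transcript quantification; n=5, two independent experiments.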"}, "Mus musculus [4]": {"system": "Mus musculus", "experiment": "Hepatoprotective activity against CCL4-induced acute liver damage in Balb/c mouse assessed as decrease in number of necrotic cells at 30 mg/kg, po qd for 7 days measured after 16 hrs post CCL4 challenge by hematoxylin-eosin staining based light microscopy", "format": "functional, organism-based", "procedure,_shortened": "(§2)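 Male BalB/C mice given oral 30 mg/kg daily for 7 days, then sc CCl4 (40% in olive oil, 10 ml/kg); sacrificed 16 h later; livers fixed in 10% formaldehyde, paraffin sections stained with H&E or Masson's trichrome, light microscopy, ≥3 sections per liver; n=5, two experiments.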"}, "Mus musculus [5]": {"system": "Mus musculus", "experiment": "Toxicity in Balb/c mouse assessed as change in body weight at 30 mg/kg, po qd for 7 days", "format": "organism-based", "conditions": "in vivo, 168 h", "procedure,_shortened": "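Male BalB/C mice (20–25 g, 6–8 weeks, 1-week acclimation) dosed orally 30 mg/kg once daily 7 days, then subcutaneous CCl4 (40% in olive oil, 10 ml/kg); body weight tracked during treatment; S.E.M.; two independent experiments, n=5.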"}, "Mus musculus [6]": {"system": "Mus musculus", "experiment": "Antiinflammatory activity in CCL4-induced acute liver damage Balb/c mouse model assessed as decrease in serum IL-6 levels at 30 mg/kg, po qd for 7 days measured after 16 hrs post CCL4 challenge", "format": "functional, organism-based", "procedure,_shortened": "(§3)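 BalB/C males dosed orally 30 mg/kg daily for 7 days, then sc CCl4 (40% in olive oil, 10 ml/kg); serum collected 16 h post-CCl4 after CO2 anaesthesia, stored at −70 °C until IL-6, MCP-1 or TGF-β analysis; n=5.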"}, "Mus musculus [7]": {"system": "Mus musculus", "experiment": "Reduction in serum ALT level in CCL4-induced acute liver damage in Balb/c mouse at 30 mg/kg, po qd for 7 days measured after 16 hrs post CCL4 challenge […]", "format": "functional, organism-based"}, "Mus musculus [8]": {"system": "Mus musculus", "experiment": "Reduction in MMP10 mRNA expression level in CCL4-induced acute liver damage in Balb/c mouse at 30 mg/kg, po qd for 7 days measured after 16 hrs post CCL4 challenge by qRT-PCR method", "format": "functional, organism-based", "procedure,_shortened": "as §1"}, "Mus musculus [9]": {"system": "Mus musculus", "experiment": "Reduction in SMAD2 mRNA expression level in liver of CCL4-induced acute liver damage in Balb/c mouse at 30 mg/kg, po qd for 7 days measured after 16 hrs post CCL4 challenge by qRT-PCR method", "format": "functional, organism-based", "procedure,_shortened": "as §1"}, "Mus musculus [10]": {"system": "Mus musculus", "experiment": "Hepatoprotective activity against CCL4-induced acute liver damage in Balb/c mouse assessed as increase in number of PCNA positive cells at 30 mg/kg, po qd for 7 days measured after 16 hrs post CCL4 challenge by hematoxylin staining based immunohistochemistry method", "format": "functional, organism-based", "procedure,_shortened": "(§4)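 Liver sections from mice dosed orally 30 mg/kg daily 7 days then sc CCl4, killed 16 h after; H2O2 block, goat serum/BSA/gelatin blocking 1 h RT, primary antibody (α-SMA, Ki67, PCNA or STAT3) 4 °C overnight, HRP secondary, DAB, hematoxylin counterstain; >30 fields at 400× quantified; n=5.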"}, "Mus musculus [11]": {"system": "Mus musculus", "experiment": "Antiinflammatory activity in CCL4-induced acute liver damage Balb/c mouse model assessed as decrease in serum MCP-1 levels at 30 mg/kg, po qd for 7 days measured after 16 hrs post CCL4 challenge", "format": "functional, organism-based", "procedure,_shortened": "as §3"}, "[12]": {"target": "T1, Signal transducer and activator of transcription 3", "experiment": "Inhibition of […] activation in human HeLa cells incubated […] for 16 hrs followed by compound addition measured after 4 hrs by luciferase reporter gene assay", "format": "cell-based", "procedure,_shortened": "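NF-κB pathway in AD-293 or HeLa cells stimulated with 50 ng/mL TNF-α; compound treatment 4 h; luciferase activity read from cell extracts; EC50 derived.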"}, "Mus musculus [13]": {"system": "Mus musculus", "experiment": "Hepatoprotective activity against CCL4-induced acute liver damage in Balb/c mouse assessed as increase in number of Ki67 positive cells at 30 mg/kg, po qd for 7 days measured after 16 hrs post CCL4 challenge by hematoxylin staining based immunohistochemistry method", "format": "functional, organism-based", "procedure,_shortened": "as §4"}, "HeLa": {"system": "HeLa", "experiment": "Cytotoxicity against human HeLa cells", "format": "cell-based", "procedure,_shortened": "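AD-293 or HeLa cells grown in high-glucose DMEM with 10% FBS and 1% penicillin-streptomycin; compound exposure 24 h; cytotoxicity reported as CC10.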"}, "Mus musculus [14]": {"system": "Mus musculus", "experiment": "Reduction in serum AST level in CCL4-induced acute liver damage in Balb/c mouse at 30 mg/kg, po qd for 7 days measured after 16 hrs post CCL4 challenge […]", "format": "functional, organism-based"}, "Mus musculus [15]": {"system": "Mus musculus", "experiment": "Hepatoprotective activity against CCL4-induced acute liver damage in Balb/c mouse assessed as decrease in hepatic damage at 30 mg/kg, po qd for 7 days measured after 16 hrs post CCL4 challenge by hematoxylin-eosin staining based light microscopy", "format": "functional, organism-based", "procedure,_shortened": "as §2"}, "Mus musculus [16]": {"system": "Mus musculus", "experiment": "Reduction in Col3a1 mRNA expression level in CCL4-induced acute liver damage in Balb/c mouse at 30 mg/kg, po qd for 7 days measured after 16 hrs post CCL4 challenge by qRT-PCR method", "format": "functional, organism-based", "procedure,_shortened": "as §1"}, "Mus musculus [17]": {"system": "Mus musculus", "experiment": "Reduction in SMAD3 mRNA expression level in liver of CCL4-induced acute liver damage in Balb/c mouse at 30 mg/kg, po qd for 7 days measured after 16 hrs post CCL4 challenge by qRT-PCR method", "format": "functional, organism-based", "procedure,_shortened": "as §1"}},
  "note": "Active and inactive are the calls of the source. The rule behind the calls is not given here.",
  "data": [
    {"smiles": "CC(C)(C)[Si](C)(C)O[C@@H]1COC(=O)/C1=C/C[C@@H]1[C@]2(CC[C@H]3[C@@]1(C)CCC(=O)[C@@]3(C)CO)CO2", "values": [
      {"measurement": "EC50", "setting": "[1]", "result": 3.95, "unit": "µM"},
      {"measurement": "inhibition", "setting": "[2]", "result": "Active"},
      {"measurement": "Activity", "setting": "Mus musculus [3]", "result": "Active"},
      {"measurement": "Activity", "setting": "Mus musculus [4]", "result": "Active"},
      {"measurement": "Activity", "setting": "Mus musculus [5]", "result": "Non-Toxic"},
      {"measurement": "Activity", "setting": "Mus musculus [6]", "result": "Active"},
      {"measurement": "Activity", "setting": "Mus musculus [7]", "result": "inactive"},
      {"measurement": "Activity", "setting": "Mus musculus [8]", "result": "Active"},
      {"measurement": "Activity", "setting": "Mus musculus [9]", "result": "inactive"},
      {"measurement": "Activity", "setting": "Mus musculus [10]", "result": "Active"},
      {"measurement": "Activity", "setting": "Mus musculus [11]", "result": "Active"},
      {"measurement": "EC50", "setting": "[12]", "result": "> 10", "unit": "µM"},
      {"measurement": "Activity", "setting": "Mus musculus [13]", "result": "Active"},
      {"measurement": "CC10", "setting": "HeLa", "result": "> 10", "unit": "µM"},
      {"measurement": "Activity", "setting": "Mus musculus [14]", "result": "inactive"},
      {"measurement": "Activity", "setting": "Mus musculus [15]", "result": "Active"},
      {"measurement": "Activity", "setting": "Mus musculus [16]", "result": "inactive"},
      {"measurement": "Activity", "setting": "Mus musculus [17]", "result": "inactive"}
    ]}
  ]
}
